The source of these data is ChEMBL document CHEMBL1136812, “Structure-activity relationships of dimethindene derivatives as new M2-selective muscarinic receptor antagonists” (J Med Chem, 2003).

Assay type in all cases: cell-based
In assay [1] the target is T1, Muscarinic acetylcholine receptor M4 (Homo sapiens, UniProt P08173).
T1 sequence (P08173 whole entry): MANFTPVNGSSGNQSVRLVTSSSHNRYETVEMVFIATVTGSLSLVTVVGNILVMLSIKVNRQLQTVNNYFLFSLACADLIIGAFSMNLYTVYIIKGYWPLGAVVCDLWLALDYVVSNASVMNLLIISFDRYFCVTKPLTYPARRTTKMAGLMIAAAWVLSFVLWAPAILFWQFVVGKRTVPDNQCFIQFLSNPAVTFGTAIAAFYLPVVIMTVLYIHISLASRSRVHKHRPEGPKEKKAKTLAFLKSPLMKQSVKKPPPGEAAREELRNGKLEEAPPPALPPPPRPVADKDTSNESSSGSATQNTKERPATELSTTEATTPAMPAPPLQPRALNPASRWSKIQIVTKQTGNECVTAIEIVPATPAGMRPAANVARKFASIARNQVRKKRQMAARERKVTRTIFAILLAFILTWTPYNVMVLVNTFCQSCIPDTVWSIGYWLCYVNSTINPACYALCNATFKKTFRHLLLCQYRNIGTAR
The assay can be described thus: Binding affinity towards cloned human muscarinic acetylcholine receptor M4 stably expressed in CHO-K1 cells using [3H]N-methylscopolamine.

In assay [2] the target is Muscarinic acetylcholine receptor M3 (Homo sapiens, UniProt P20309). Description: Binding affinity towards cloned human muscarinic acetylcholine receptor M3 stably expressed in CHO-K1 cells using [3H]N-methylscopolamine.
For assay [3], the target named is T2, Muscarinic acetylcholine receptor M1 (Homo sapiens, UniProt P11229).
T2 sequence (P11229 whole entry): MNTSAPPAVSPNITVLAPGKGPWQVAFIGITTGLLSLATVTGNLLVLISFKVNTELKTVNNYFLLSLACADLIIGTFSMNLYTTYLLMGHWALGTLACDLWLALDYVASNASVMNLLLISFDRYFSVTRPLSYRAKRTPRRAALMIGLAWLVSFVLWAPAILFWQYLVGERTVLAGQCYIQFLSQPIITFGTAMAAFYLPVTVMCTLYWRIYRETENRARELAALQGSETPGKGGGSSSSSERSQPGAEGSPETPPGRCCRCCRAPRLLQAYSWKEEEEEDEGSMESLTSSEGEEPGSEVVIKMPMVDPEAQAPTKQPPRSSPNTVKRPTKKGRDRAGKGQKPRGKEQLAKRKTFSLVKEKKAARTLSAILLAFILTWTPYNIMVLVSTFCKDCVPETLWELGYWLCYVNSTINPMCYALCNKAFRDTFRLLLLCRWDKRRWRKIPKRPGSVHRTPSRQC
Description: Binding affinity towards cloned human muscarinic acetylcholine receptor M1 stably expressed in CHO-K1 cells using [3H]N-methylscopolamine.

Assay [4] addresses T3, Muscarinic acetylcholine receptor M5 (Homo sapiens, UniProt P08912).
T3 sequence (P08912 whole entry): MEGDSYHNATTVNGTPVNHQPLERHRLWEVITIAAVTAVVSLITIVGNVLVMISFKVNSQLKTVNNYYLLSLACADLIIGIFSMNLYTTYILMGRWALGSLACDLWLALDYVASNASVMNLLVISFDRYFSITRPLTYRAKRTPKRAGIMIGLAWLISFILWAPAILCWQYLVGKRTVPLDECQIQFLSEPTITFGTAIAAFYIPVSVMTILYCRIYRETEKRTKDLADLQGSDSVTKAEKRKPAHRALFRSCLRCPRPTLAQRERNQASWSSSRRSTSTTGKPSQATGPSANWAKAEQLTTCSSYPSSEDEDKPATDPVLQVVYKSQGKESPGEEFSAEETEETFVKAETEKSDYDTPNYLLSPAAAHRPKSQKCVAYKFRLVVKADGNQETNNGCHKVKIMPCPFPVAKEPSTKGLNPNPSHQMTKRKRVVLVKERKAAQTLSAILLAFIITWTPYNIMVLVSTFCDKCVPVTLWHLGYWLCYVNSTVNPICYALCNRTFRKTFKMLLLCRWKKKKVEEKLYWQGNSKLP
Description: Binding affinity towards cloned human muscarinic acetylcholine receptor M5 stably expressed in CHO-K1 cells using [3H]N-methylscopolamine.

Assay [5] deals with Histamine H1 receptor (Homo sapiens, UniProt P35367). The assay can be described thus: Compound was evaluated for binding affinity towards cloned human histamine H1 receptors stably expressed in CHO-K1 cells using [3H]mepyramine. An outline of the steps:
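CHO-K1 membranes with stable human H1 receptor, 18 µg/mL final protein. […] Nonspecific binding with 0.1 mM terfenadine. Filtered and counted. Ki by Cheng-Prusoff. pKi mean ± SD, ≥3 experiments in duplicate.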

In assay [6] the target is T4, Muscarinic acetylcholine receptor M2 (Homo sapiens, UniProt P08172).
T4 sequence (P08172 whole entry): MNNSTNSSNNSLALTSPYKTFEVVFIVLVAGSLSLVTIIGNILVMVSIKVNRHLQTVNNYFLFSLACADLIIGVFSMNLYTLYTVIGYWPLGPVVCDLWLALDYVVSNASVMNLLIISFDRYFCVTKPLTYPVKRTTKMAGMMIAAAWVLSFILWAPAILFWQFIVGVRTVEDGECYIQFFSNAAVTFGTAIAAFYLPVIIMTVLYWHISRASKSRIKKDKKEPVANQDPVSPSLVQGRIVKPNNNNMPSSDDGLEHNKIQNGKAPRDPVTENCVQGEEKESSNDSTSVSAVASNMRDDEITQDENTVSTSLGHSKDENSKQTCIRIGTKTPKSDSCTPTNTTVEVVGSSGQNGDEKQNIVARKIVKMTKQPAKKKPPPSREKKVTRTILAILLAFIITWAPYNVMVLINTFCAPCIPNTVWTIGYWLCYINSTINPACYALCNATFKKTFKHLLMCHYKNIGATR
The assay can be described thus: Binding affinity towards cloned human muscarinic acetylcholine receptor M2 stably expressed in CHO-K1 cells using [3H]N-methylscopolamine.

Sequence of Muscarinic acetylcholine receptor M3 (P20309 whole entry): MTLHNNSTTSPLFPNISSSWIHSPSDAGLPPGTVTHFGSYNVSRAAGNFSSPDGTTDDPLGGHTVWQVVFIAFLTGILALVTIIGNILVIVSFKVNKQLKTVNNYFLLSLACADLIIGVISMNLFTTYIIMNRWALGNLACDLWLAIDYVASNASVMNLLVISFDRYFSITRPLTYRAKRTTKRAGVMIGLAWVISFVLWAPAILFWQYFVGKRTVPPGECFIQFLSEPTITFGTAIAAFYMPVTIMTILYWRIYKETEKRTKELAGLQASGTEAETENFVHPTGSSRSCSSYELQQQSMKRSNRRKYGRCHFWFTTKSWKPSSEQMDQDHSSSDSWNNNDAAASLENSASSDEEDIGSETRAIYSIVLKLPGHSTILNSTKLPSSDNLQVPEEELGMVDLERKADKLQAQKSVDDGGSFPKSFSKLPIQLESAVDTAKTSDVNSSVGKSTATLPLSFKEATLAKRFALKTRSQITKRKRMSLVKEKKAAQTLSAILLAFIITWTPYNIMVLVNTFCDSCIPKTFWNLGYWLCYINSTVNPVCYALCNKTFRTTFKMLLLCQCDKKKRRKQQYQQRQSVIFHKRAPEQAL
Sequence of Histamine H1 receptor (P35367 whole entry): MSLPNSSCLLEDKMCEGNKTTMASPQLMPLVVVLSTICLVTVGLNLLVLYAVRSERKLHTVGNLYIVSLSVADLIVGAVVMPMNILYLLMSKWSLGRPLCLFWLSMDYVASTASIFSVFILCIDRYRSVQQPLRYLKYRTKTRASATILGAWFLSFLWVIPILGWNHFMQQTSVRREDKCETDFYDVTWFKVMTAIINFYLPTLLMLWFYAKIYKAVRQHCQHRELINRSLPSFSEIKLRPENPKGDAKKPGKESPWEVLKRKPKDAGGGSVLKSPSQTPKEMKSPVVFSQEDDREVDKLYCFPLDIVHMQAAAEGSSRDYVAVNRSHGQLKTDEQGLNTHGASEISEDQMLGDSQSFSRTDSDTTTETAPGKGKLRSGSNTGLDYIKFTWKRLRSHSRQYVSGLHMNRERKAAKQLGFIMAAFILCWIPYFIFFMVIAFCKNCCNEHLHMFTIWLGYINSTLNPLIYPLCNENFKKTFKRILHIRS

As to `C[C@@H](C1=C(CCN(C)C)Cc2ccccc21)c1ccccn1`, the Ki in assay [1] was 295 nM; in assay [2], 138 nM; in assay [3] it was 191 nM; in assay [4], 759 nM; in assay [5], 69.2 nM; in assay [6], 30.2 nM.

As to `CC(C1=C(CCN(C)C)Cc2cc(Cl)ccc21)c1ccccn1` (stereo not drawn), the Ki in assay [1] was 331 nM; in assay [2] it was 95.5 nM; in assay [3] it was 151 nM; in assay [4], 724 nM; in assay [5] it was 0.813 nM; in assay [6] it was 33.1 nM.

Take `CC(C1=C(CCN(C)CCF)Cc2ccccc21)c1ccccn1` (stereo not drawn): the Ki in assay [1] was 437 nM; in assay [2], 708 nM; in assay [3] it was 603 nM; in assay [4], 2000 nM; in assay [5], 7.24 nM; in assay [6] it was 32.4 nM.

As for `CC(C1=C(CN(C)C)Cc2ccccc21)c1ccccn1` (stereo not drawn), the inhibition constant (Ki) in assay [1] was 97.7 nM; in assay [2], 31.6 nM; in assay [3], 34.7 nM; in assay [4], 87.1 nM; in assay [5], 28.8 nM; in assay [6] it was 12.3 nM.

Consider `CC(C1=C(CCN(C(C)C)C(C)C)Cc2ccccc21)c1ccccn1` (stereo in doubt; 19), for which the inhibitory constant (Ki) in assay [1] is 741 nM; in assay [2], 2240 nM; in assay [3], 741 nM; in assay [4], 2190 nM; in assay [6], 25.1 nM.

As to `CC(C1=C(CCN(C(C)C)C(C)C)Cc2ccccc21)c1ccccn1` (stereo in doubt; (+)-19), the inhibition constant Ki in assay [1] was 5500 nM; in assay [2] it was 20900 nM; in assay [3] it was 5890 nM; in assay [4], 5130 nM; in assay [5], 219 nM; in assay [6] it was 575 nM.

As for `CC(C1=C(CCN(C(C)C)C(C)C)Cc2ccccc21)c1ccccn1` (stereo in doubt; (-)-19), the Ki in assay [1] is 1780 nM; in assay [2], 4070 nM; in assay [3], 1550 nM; in assay [4], 11700 nM; in assay [5], 2450 nM; in assay [6], 42.7 nM.

On to `C[C@H](C1=C(CCN(C)C)Cc2ccccc21)c1ccccn1` [(S)-(+)-DIMETHINDENE], for which the Ki was 3890 nM in assay [1]; 3390 nM in assay [2]; 1860 nM in assay [3]; 2690 nM in assay [4]; 0.437 nM in assay [5]; 1230 nM in assay [6].

`CC(C1=C(CCN(C)C)Cc2ccccc21)c1ccccn1` (stereo not drawn) [DIMETHINDENE]: the inhibitory constant (Ki) in assay [5] was 0.692 nM.
